Fh CTSL1 inh: cathepsin L1 inhibition, PFM18AAP counter-screen. inhibition, % at 5.96 µM. 300,000 tested, 0.49% active. recombinant F. hepatica cathepsin L1, Z-Leu-Arg-MCA fluorescence;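 active means inhibition above the mean of all tested compounds plus 3 SD, set per screening campaign, cut at about 17% in these data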;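 further: 0% = plate median of test compound wells and 100% = 1 µM Z-Phe-Ala-diazomethylketone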
Diaph act CS: counter-screen for diaphorase-based assays: diaphorase activators and chemical reducers | Diaphorase/resazurin coupled assay, resorufin fluorescence, 16 min; hits give high values; 1 = vehicle wells, 0 = NADH-free wells | activation factor at 20 µM | 190,000 tested, 0.005% active;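 active means diaphorase activity raised at least twofold by the compound at 20 µM; inactive means activation factor below 2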
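Material: bacterial diaphorase enzyme (C. kluyveri); amount: enzyme 0.07 U/mL final; reagent: NADH substrate 0.114 mM plus resazurin dye 0.1 mM, final; doses: single compound dose of 20 µM, 1% DMSO final; timing: 16 min enzyme reaction, ambient temperature; measured by: fluorescence of resorufin, 544 nm excitation, 590 nm emission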
Diaph inh CS: diaphorase inhibition or chemical oxidation counter-screen. diaphorase resazurin-to-resorufin fluorescence, NADH, 16 min; bacterial (C. kluyveri) enzyme, not human. inhibition, % at 20 µM. 190,000 tested, 0.69% active;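 active means primary screen inhibition at 20 µM above a set limit, cut at about 50% in these data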;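 further: plate controls were DMSO with full reaction for no effect and wells lacking NADH for full effect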
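material = Clostridium kluyveri diaphorase enzyme | amount = 0.14 U/mL diaphorase, enzyme working solution | schedule = incubation 16 min, room temperature | detection = fluorescence of resorufin formed from resazurin, Ex 544/Em 590 nm | benchmarks = positive control minus NADH, DMSO neutral control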
HKDC1 inhibitor: HKDC1 (human) hexokinase inhibition; recombinant HKDC1, G6PDH/diaphorase resazurin coupled fluorescence; inhibition, % at 20 µM; 340,000 tested, 0.16% active;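 active means inhibition above about 35% when tested at 20 µM, limit read from the data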;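 further: plate controls were DMSO wells with enzyme for no effect and DMSO wells lacking enzyme for full effect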
Target sequence (Q2TB90 whole entry, looked up): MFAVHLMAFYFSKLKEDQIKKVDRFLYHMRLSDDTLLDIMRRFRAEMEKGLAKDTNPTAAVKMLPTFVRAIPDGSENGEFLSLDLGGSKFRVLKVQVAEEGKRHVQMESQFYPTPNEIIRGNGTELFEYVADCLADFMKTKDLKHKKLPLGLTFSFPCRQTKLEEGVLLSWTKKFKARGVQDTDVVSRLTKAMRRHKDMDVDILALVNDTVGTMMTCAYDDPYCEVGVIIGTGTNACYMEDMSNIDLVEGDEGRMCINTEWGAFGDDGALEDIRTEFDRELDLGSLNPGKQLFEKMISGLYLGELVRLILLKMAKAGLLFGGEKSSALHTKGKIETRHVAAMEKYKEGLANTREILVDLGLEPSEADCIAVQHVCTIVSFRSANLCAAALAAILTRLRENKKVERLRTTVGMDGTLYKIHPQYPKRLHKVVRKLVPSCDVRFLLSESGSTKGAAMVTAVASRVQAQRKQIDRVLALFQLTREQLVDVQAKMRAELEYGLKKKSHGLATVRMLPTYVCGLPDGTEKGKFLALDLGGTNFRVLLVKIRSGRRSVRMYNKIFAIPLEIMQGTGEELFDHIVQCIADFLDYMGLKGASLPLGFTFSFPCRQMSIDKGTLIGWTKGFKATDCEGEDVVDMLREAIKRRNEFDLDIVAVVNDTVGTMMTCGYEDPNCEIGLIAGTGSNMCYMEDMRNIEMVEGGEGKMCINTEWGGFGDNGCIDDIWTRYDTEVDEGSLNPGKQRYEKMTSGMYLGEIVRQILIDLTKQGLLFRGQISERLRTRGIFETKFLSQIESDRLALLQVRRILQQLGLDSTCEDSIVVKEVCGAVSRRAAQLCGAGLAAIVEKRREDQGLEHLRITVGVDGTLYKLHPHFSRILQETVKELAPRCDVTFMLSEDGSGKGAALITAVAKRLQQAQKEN
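test system = in-house recombinant HK5 (HKDC1) enzyme | amount = HKDC1 at 5 µg/mL | control set = DMSO-enzyme wells negative, buffer-substituted wells positive | compound = one dose of 20 µM, 1% DMSO | schedule = reaction time 90 min, room temperature, protected from light | technique = resorufin fluorescence at 613 nm | reagent = glucose with 1 mM ATP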
ATG4B inhibitor: ATG4B (human) cysteine protease inhibition | inhibition, % at 8.33 µM | AID 504462 | Q9Y4P1 | ATG4B cleavage of LC3-PLA2, NBD-HPC fluorescence, 1 h | 340,000 tested, 0.51% active; in the data active means inhibition above about 40%
ATG4B conf: ATG4B (human) inhibition, single-dose confirmed; shares compounds with ATG4B inhibitor; ATG4B protease fluorescent substrate cleavage assay; inhibition, % at 8.33 µM; 320 tested, 92% active; AID 504757; in the data active means inhibition above about 39%
PLA2 counter: inhibits human PLA2, flagging false ATG4B inhibitors. shares compounds with ATG4B inhibitor. purified PLA2, NBD-C6-HPC fluorescence, 45 min. inhibition, % at 8.33 µM. 1,600 tested, 66% active. AID 588402; in the data active means inhibition above about 50%
Starred values were filed as active, the others as inactive; nt = no result given. In the library only some 1.4% were active in any assay of this set; here they are far more common.

SMILES	Fh CTSL1 inh	Diaph act CS	Diaph inh CS	HKDC1 inhibitor	ATG4B inhibitor	PLA2 counter	others
Cc1noc(C)c1COc1ccc(C(=O)N2CCCC(C(F)(F)F)C2)cc1 (stereo not given)	2.3	nt	nt	-5.4	1.2	nt
COc1ccc(-n2c(SCC(=O)N3CCCCC3)nc3ccccc3c2=O)cc1	nt	nt	nt	-3.7	16.4	nt
Cc1ccc(OCc2cc(C(=O)NCc3cc(F)ccc3C)no2)cn1	nt	nt	nt	-2.5	50.4*	54.3*
NC(=O)C1CCCc2c1n(Cc1ccccc1)c1ccccc21 (stereo not given)	nt	nt	nt	4.2	83.7*	87.8*
Oc1ccc(Cl)cc1Sc1cc(Cl)ccc1O	nt	nt	nt	4.1	47.0*	24.7	ATG4B conf=58.6*
O=C1CCNc2ccc(-c3ccccc3)cc21	-2.5	0.7	25.7	1.6	-11.1	nt
CC1(C)Cc2c(cnn2-c2ccccc2)-c2c1c1ccccc1n2CC(O)CBr (stereo not given)	2.5	0.7	26.8	-0.3	47.5*	57.2*
Cc1cc(C(=O)N/N=C/c2ccc(O)c([N+](=O)[O-])c2)n[nH]1	4.8	1	4.7	-9.2	-3.1	nt
N#Cc1c(NC(=O)C2CC(c3c(F)cccc3Cl)=NO2)sc2c1CCC2 (stereo not given)	-1.6	0.8	15.2	0.8	59.3*	52.9*
O=C(Nc1ccccc1Cl)C1C(c2ccccc2)C1(Cl)Cl (stereo not given)	3.4	nt	nt	-1.9	51.6*	56.3*
NC(=O)CSc1nc2ccc([N+](=O)[O-])cc2[nH]1	-1.1	1	3.0	-1.9	42.3*	39.5	ATG4B conf=69.4*
CCCn1c(N)c(C(=O)COC(=O)c2c(C)noc2C)c(=O)n(C)c1=O	-0.8	0.8	19.7	-0.1	-12.3	nt
Cc1ccc(S(=O)(=O)Nc2ccc(Br)cc2C(NCC(=O)O)c2ccccc2)cc1 (stereo not given)	1.0	0.9	14.6	0.8	1.8	nt
CCNc1ccc(Br)cc(C(=O)/C=C/c2ccccc2Cl)c1=O	-3.1	nt	nt	20.3	51.4*	-6.7
O=C(c1ccco1)N1CCN(c2nc(C3CC3)nc3sc4c(c23)CCCC4)CC1	2.3	0.7	28.5	0.8	92.6*	90.8*
CN(C)c1ccc(/C=C/c2ccc3ccccc3[n+]2C)cc1	1.1	1.1	-5.9	-0.5	5.0	nt
COc1ccc2cc(CN(Cc3cccnc3)Cc3nnnn3Cc3ccccc3)c(=O)[nH]c2c1	3.1	0.8	18.3	-0.9	-16.7	nt
Cc1ccc(OCC(=O)NCCNC(=O)c2cnccn2)cc1C	nt	nt	nt	-5.2	0.8	nt
S=C(NCc1cccs1)Nc1cccc(Cl)c1Cl	4.8	1	2.6	-9.2	51.5*	52.5*
CC(=O)CCCC(NS(=O)(=O)CCC(Cl)(Cl)Cl)c1ccccc1 (stereo not given)	4.2	nt	nt	-1.5	-5.3	nt
COc1ccc(-c2cc3c(=O)n(CC(=O)N4CCN(C)CC4)ncn3n2)cc1	1.6	nt	nt	-2.1	-4.5	nt
COc1ccc(Cl)cc1C(=O)NC(=S)Nc1cc(-c2nc3ccccc3[nH]2)ccc1C	0.9	0.8	15.9	-2.2	65.8*	78.5*
Cc1nn(Cc2c(F)c(F)c(F)c(F)c2F)c(C)c1NC(=O)c1cccc(COc2ccc(Cl)cc2)c1	2.9	1	4.6	-8.5	56.7*	68.2*
Cc1ccc(Nc2ccc(C(N)=O)cc2[N+](=O)[O-])cc1C	-4.0	1	-0.8	14.4	65.1*	64.8*
COCCNC(=O)/C(C#N)=C/c1c(N2CCN(c3ccccc3)CC2)nc2c(C)cccn2c1=O	2.5	nt	nt	1.9	40.2*	45.1	ATG4B conf=65.4*
Cc1ccccc1S(=O)Cc1ccc(C(=O)NCCN2CCOCC2)o1 (stereo not given)	-1.9	nt	nt	-3.9	-0.7	nt
COc1ccc2cc(CN(Cc3cccs3)Cc3nnnn3Cc3ccccc3)c(=O)[nH]c2c1	2.0	0.8	22.8	2.8	51.1*	53.7*
COCC1CCCCN1C(=O)c1cccc(OC2CCN(C(=O)C3CC3)CC2)c1 (stereo not given)	2.6	nt	nt	3.2	-2.2	nt

Bioassay records deposited in PubChem BioAssay by several laboratories.
